ChEMBL document CHEMBL1149040, “Two new macrolide sesquiterpene pyridine alkaloids from Maytenus emarginata: emarginatine G and the cytotoxic emarginatine F” (1994)
≈ marks a conversion by molar mass, not a printed value.

What was measured:
Assay type in all cases: functional
Details in all cases: read-out: ED50 (the source's name)
KB = test: Cytotoxicity against human KB cells
Method in brief: (§1)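 In vitro cytotoxicity against a tumor-cell panel. Panel: KB (nasopharyngeal carcinoma), A-549 (human lung carcinoma), HCT-8 (human colon adenocarcinoma), RPMI-7951 (human melanoma), TE-671 (human medulloblastoma) and P-388 (murine leukemia). The procedure follows published protocols.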

A549 = test: Cytotoxicity against human A549 cells; method in brief: as §1
HCT-8 = test: Cytotoxicity against human HCT8 cells; method in brief: as §1
P388 = test: Cytotoxicity against mouse P388 cells; method in brief: as §1
TE-671 = test: Cytotoxicity against human TE671 cells; method in brief: as §1
RPMI-7951 = test: Cytotoxicity against human RPMI7951 cells; method in brief: as §1

Row | SMILES | EC50 (KB) [µg/mL] | EC50 (A549) [µg/mL] | EC50 (HCT-8) [µg/mL] | EC50 (P388) [µg/mL] | EC50 (TE-671) [µg/mL] | EC50 (RPMI-7951) [µg/mL]
1 | CC(=O)OC[C@]12[C@H](OC(C)=O)[C@@H](O)[C@@H]3[C@@H](OC(C)=O)[C@@]14O[C@@]3(C)COC(=O)c1cccnc1[C@H](C)[C@H](C)C(=O)O[C@@H]([C@H](OC(=O)c1ccc(=O)n(C)c1)[C@@H]2OC(=O)c1ccccc1)[C@@]4(C)O [EMARGINATINE F] | 0.51 (≈ 0.555 µM) | 5.5 (≈ 5.99 µM) | 1.29 (≈ 1.4 µM) | 0.69 (≈ 0.751 µM) | 0.21 (≈ 0.229 µM) | < 0.1
2 | C/C=C(\C)C(=O)O[C@H]1[C@@H](OC(=O)c2ccc(=O)n(C)c2)[C@@H]2OC(=O)[C@@H](C)[C@@H](C)c3ncccc3C(=O)OC[C@]3(C)O[C@@]4([C@H](OC(C)=O)[C@H]3[C@@H](OC(C)=O)[C@@H](OC(C)=O)[C@]14COC(C)=O)[C@]2(C)O [EMARGINATINE G] | > 10 | > 10 | > 10 | > 10 | > 10 | > 10
